Measured values: ChEMBL document CHEMBL1811881, “Development of 3-substituted-androsterone derivatives as potent inhibitors of 17β-hydroxysteroid dehydrogenase type 3” (Bioorg Med Chem, 2011)

Assays:
Type in all cases: cell-based
[1] = target: T1, 17-beta-hydroxysteroid dehydrogenase type 3 (Homo sapiens) (UniProt P37058); assay: Inhibition of 17Beta-HSD3 expressed in homogenized HEK293 cells assessed as transformation of [14C]-4-androstene-3,17-dione into [14C]-testosterone in presence of NADPH at 0.1 uM
T1 sequence (whole entry): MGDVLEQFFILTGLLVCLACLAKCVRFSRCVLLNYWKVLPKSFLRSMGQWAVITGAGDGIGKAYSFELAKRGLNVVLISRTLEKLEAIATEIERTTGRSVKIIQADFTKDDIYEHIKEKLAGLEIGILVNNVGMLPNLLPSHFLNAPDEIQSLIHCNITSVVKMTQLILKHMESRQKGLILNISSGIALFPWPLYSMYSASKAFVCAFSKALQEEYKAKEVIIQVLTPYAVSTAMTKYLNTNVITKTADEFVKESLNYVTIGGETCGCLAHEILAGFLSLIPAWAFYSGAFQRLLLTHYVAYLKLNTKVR
In short: (§1)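 HEK-293 cells overexpressing 17β-HSD3 were briefly homogenized. The enzyme assay measured conversion of 50 nM [4-14C]-4-androstene-3,17-dione to [14C]-testosterone with NADPH in excess (5 mM). Inhibitor was dissolved in ethanol, and the ethanol-only control was used to derive % inhibition at each concentration. Error 10%.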

[2] = target: T1, 17-beta-hydroxysteroid dehydrogenase type 3 (Homo sapiens); assay: Inhibition of 17Beta-HSD3 expressed in intact HEK293 cells assessed as transformation of [14C]-4-androstene-3,17-dione into [14C]-testosterone in presence of NADPH at 1 uM after 1 hr incubation
In short: (§2)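 HEK-293 cells were grown in MEM with 10% FBS at 37 °C under 5% CO2, seeded at 200,000 cells/well, and transfected with 2 µg/well of a 17β-HSD3 expression plasmid. Intact cells then got 50 nM [4-14C]-4-androstene-3,17-dione plus inhibitor in ethanol (0.5% v/v) for 1 h. Radiolabelled steroids were extracted from the medium and quantified. Triplicate; % transformation was used to derive IC50.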

[3] = target: T1, 17-beta-hydroxysteroid dehydrogenase type 3 (Homo sapiens); assay: Inhibition of 17Beta-HSD3 expressed in homogenized HEK293 cells assessed as transformation of [14C]-4-androstene-3,17-dione into [14C]-testosterone in presence of NADPH at 0.01 uM; in short: as §1
[4] = target: T1, 17-beta-hydroxysteroid dehydrogenase type 3 (Homo sapiens); assay: Inhibition of 17Beta-HSD3 expressed in homogenized HEK293 cells assessed as transformation of [14C]-4-androstene-3,17-dione into [14C]-testosterone in presence of NADPH at 1 uM; in short: as §1
[5] = target: T1, 17-beta-hydroxysteroid dehydrogenase type 3 (Homo sapiens); assay: Inhibition of 17Beta-HSD3 expressed in intact HEK293 cells assessed as transformation of [14C]-4-androstene-3,17-dione into [14C]-testosterone in presence of NADPH at 0.1 uM after 1 hr incubation; in short: as §2

Row | Compound | inhibition [1] | inhibition [2] | inhibition [3] | inhibition [4] | inhibition [5]
1 | C[C@]12CC[C@](O)(CN3CCN(Cc4cccnc4)CC3)C[C@@H]1CC[C@@H]1[C@@H]2CC[C@]2(C)C(=O)CC[C@@H]12 | 33% | 63% | 10% |  | 
2 | CCN(CCN1C[C@]2(CC[C@@]3(C)[C@@H](CC[C@@H]4[C@@H]3CC[C@]3(C)C(=O)CC[C@@H]43)C2)OC1=O)C1CCCCC1 | 21% |  | 2% | 72% | 2%
3 | C[C@@H]1CN(Cc2cccc(SC(F)(F)F)c2)[C@@H](C)CN1C[C@@]1(O)CC[C@@]2(C)[C@@H](CC[C@@H]3[C@@H]2CC[C@]2(C)C(=O)CC[C@@H]32)C1 | 88% | 58% | 18% |  | 
4 | Cc1cccc(S(=O)(=O)CCN2C[C@]3(CC[C@@]4(C)[C@@H](CC[C@@H]5[C@@H]4CC[C@]4(C)C(=O)CC[C@@H]54)C3)OC2=O)c1 | 52% |  | 0% | 93% | 5%
5 | C[C@]12CC[C@@]3(C[C@@H]1CC[C@@H]1[C@@H]2CC[C@]2(C)C(=O)CC[C@@H]12)CN(CCO)C(=O)O3 | 9% |  | 0% | 38% | 16%
6 | CCN(CCN1C[C@]2(CC[C@@]3(C)[C@@H](CC[C@@H]4[C@@H]3CC[C@]3(C)C(=O)CC[C@@H]43)C2)OC1=O)Cc1ccccc1 | 71% |  | 14% | 93% | 40%
7 | C[C@]12CC[C@@]3(C[C@@H]1CC[C@@H]1[C@@H]2CC[C@]2(C)C(=O)CC[C@@H]12)CN(C1CCCCC1)C(=O)O3 | 75% |  | 13% | 78% | 29%
8 | CCCN(CCN1C[C@]2(CC[C@@]3(C)[C@@H](CC[C@@H]4[C@@H]3CC[C@]3(C)C(=O)CC[C@@H]43)C2)OC1=O)C(=O)CC | 35% |  | 0% | 80% | 25%
9 | C[C@@H]1CN(Cc2cccc(Cl)c2)[C@@H](C)CN1C[C@@]1(O)CC[C@@]2(C)[C@@H](CC[C@@H]3[C@@H]2CC[C@]2(C)C(=O)CC[C@@H]32)C1 | 84% | 55% | 26% |  | 
10 | C[C@]12CC[C@@]3(C[C@@H]1CC[C@@H]1[C@@H]2CC[C@]2(C)C(=O)CC[C@@H]12)CN(CCN1CCCCC1)C(=O)O3 | 0% |  | 0% | 21% | 10%
11 | C[C@]12CC[C@](O)(CN3CCN(S(=O)(=O)c4cccc(C(F)(F)F)c4)CC3)C[C@@H]1CC[C@@H]1[C@@H]2CC[C@]2(C)C(=O)CC[C@@H]12 | 82% | 71% | 21% |  | 
12 | C[C@]12CC[C@](O)(CN3CCN(C(=O)c4ccccc4C(F)(F)F)CC3)C[C@@H]1CC[C@@H]1[C@@H]2CC[C@]2(C)C(=O)CC[C@@H]12 | 86% |  | 31% |  | 62%
13 | C[C@]12CC[C@](O)(CN3CCN(Cc4ccc(C(F)(F)F)cc4C(F)(F)F)CC3)C[C@@H]1CC[C@@H]1[C@@H]2CC[C@]2(C)C(=O)CC[C@@H]12 | 75% |  | 22% |  | 16%
14 | C[C@]12CC[C@](O)(CN3CCN(C(=O)c4cccc(C(F)(F)F)c4)CC3)C[C@@H]1CC[C@@H]1[C@@H]2CC[C@]2(C)C(=O)CC[C@@H]12 | 92% |  | 10% |  | 91%
15 | C[C@]12CC[C@](O)(CN3CCN(Cc4cccc(SC(F)(F)F)c4)CC3)C[C@@H]1CC[C@@H]1[C@@H]2CC[C@]2(C)C(=O)CC[C@@H]12 | 91% | 62% | 3% |  | 
16 | C[C@]12CC[C@](O)(CN3CCN(Cc4cccc(C(F)(F)F)c4)CC3)C[C@@H]1CC[C@@H]1[C@@H]2CC[C@]2(C)C(=O)CC[C@@H]12 | 88% |  | 51% |  | 52%
17 | C[C@@H]1CN(Cc2cccc(C(F)(F)F)c2)[C@@H](C)CN1C[C@@]1(O)CC[C@@]2(C)[C@@H](CC[C@@H]3[C@@H]2CC[C@]2(C)C(=O)CC[C@@H]32)C1 | 89% | 78% | 31% |  | 
18 | CCCN(CCC)CCN1C[C@]2(CC[C@@]3(C)[C@@H](CC[C@@H]4[C@@H]3CC[C@]3(C)C(=O)CC[C@@H]43)C2)OC1=O | 10% |  | 0% | 62% | 8%

Row | Compound | inhibition [1] | inhibition [2] | inhibition [3] | inhibition [4] | inhibition [5]
19 | Cc1ccc(CN2C[C@]3(CC[C@@]4(C)[C@@H](CC[C@@H]5[C@@H]4CC[C@]4(C)C(=O)CC[C@@H]54)C3)OC2=O)cc1 | 81% |  | 17% | 93% | 38%
20 | C[C@]12CC[C@](O)(CN3CCN(Cc4ccccc4C(F)(F)F)CC3)C[C@@H]1CC[C@@H]1[C@@H]2CC[C@]2(C)C(=O)CC[C@@H]12 | 86% |  | 18% |  | 20%
21 | C[C@]12CC[C@@]3(C[C@@H]1CC[C@@H]1[C@@H]2CC[C@]2(C)C(=O)CC[C@@H]12)CN(CCBr)C(=O)O3 | 69% |  | 17% | 93% | 31%
22 | C[C@@H]1CN(Cc2ccccc2C(F)(F)F)[C@@H](C)CN1C[C@@]1(O)CC[C@@]2(C)[C@@H](CC[C@@H]3[C@@H]2CC[C@]2(C)C(=O)CC[C@@H]32)C1 | 85% |  | 22% |  | 36%
23 | C[C@@H]1CN(Cc2cc(C(F)(F)F)ccc2C(F)(F)F)[C@@H](C)CN1C[C@@]1(O)CC[C@@]2(C)[C@@H](CC[C@@H]3[C@@H]2CC[C@]2(C)C(=O)CC[C@@H]32)C1 | 71% |  | 16% |  | 23%
24 | C[C@@H]1CN(C(=O)c2ccc(C(F)(F)F)cc2)[C@@H](C)CN1C[C@@]1(O)CC[C@@]2(C)[C@@H](CC[C@@H]3[C@@H]2CC[C@]2(C)C(=O)CC[C@@H]32)C1 | 91% |  | 17% |  | 61%
25 | Cc1cccc(OCCN2C[C@]3(CC[C@@]4(C)[C@@H](CC[C@@H]5[C@@H]4CC[C@]4(C)C(=O)CC[C@@H]54)C3)OC2=O)c1 | 85% |  | 13% | 95% | 40%
26 | C[C@@H]1CN(S(=O)(=O)c2cccc(C(F)(F)F)c2)[C@@H](C)CN1C[C@@]1(O)CC[C@@]2(C)[C@@H](CC[C@@H]3[C@@H]2CC[C@]2(C)C(=O)CC[C@@H]32)C1 | 91% |  | 32% |  | 77%
27 | C[C@]12CC[C@](O)(CN3CCN(C(=O)C4CCCCC4)CC3)C[C@@H]1CC[C@@H]1[C@@H]2CC[C@]2(C)C(=O)CC[C@@H]12 | 75% | 70% | 19% |  | 
28 | C[C@]12CC[C@](O)(CN3CCN(Cc4cc(C(F)(F)F)cc(C(F)(F)F)c4)CC3)C[C@@H]1CC[C@@H]1[C@@H]2CC[C@]2(C)C(=O)CC[C@@H]12 | 83% |  | 25% |  | 25%
29 | COc1cccc(CN2CCN(C[C@@]3(O)CC[C@@]4(C)[C@@H](CC[C@@H]5[C@@H]4CC[C@]4(C)C(=O)CC[C@@H]54)C3)CC2)c1 | 83% |  | 21% |  | 47%
30 | C[C@]12CC[C@](O)(CN3CCN(S(=O)(=O)c4ccccc4C(F)(F)F)CC3)C[C@@H]1CC[C@@H]1[C@@H]2CC[C@]2(C)C(=O)CC[C@@H]12 | 92% |  | 45% |  | 63%
31 | COc1ccc(CN2C[C@]3(CC[C@@]4(C)[C@@H](CC[C@@H]5[C@@H]4CC[C@]4(C)C(=O)CC[C@@H]54)C3)OC2=O)cc1 | 84% |  | 5% | 93% | 43%
32 | Cc1ccc(CN2C[C@]3(CC[C@@]4(C)[C@@H](CC[C@@H]5[C@@H]4CC[C@]4(C)C(=O)C(C)(C)C[C@@H]54)C3)OC2=O)cc1 | 22% |  | 2% | 74% | 18%
33 | CN1CCN(C[C@@]2(O)CC[C@@]3(C)[C@@H](CC[C@@H]4[C@@H]3CC[C@]3(C)C(=O)CC[C@@H]43)C2)CC1 | 0% |  | 0% | 40% | 2%
34 | C[C@@H]1CN(Cc2cc(C(F)(F)F)cc(C(F)(F)F)c2)[C@@H](C)CN1C[C@@]1(O)CC[C@@]2(C)[C@@H](CC[C@@H]3[C@@H]2CC[C@]2(C)C(=O)CC[C@@H]32)C1 | 74% |  | 25% |  | 16%
35 | C[C@]12CC[C@@]3(C[C@@H]1CC[C@@H]1[C@@H]2CC[C@]2(C)C(=O)CC[C@@H]12)CN(CCC(CN1CCOCC1)OC(=O)CCC1CCCC1)C(=O)O3 (stereo not given in full) | 79% |  | 2% | 94% | 49%
